This is an account of results in ChEMBL document CHEMBL4813970, “Design, synthesis and evaluation of novel dimethylamino chalcone-O-alkylamines derivatives as potential multifunctional agents against Alzheimer's disease” (Eur J Med Chem, 2021).

For one assay, the target named is Butyrylcholinesterase (Rattus norvegicus, UniProt Q9JKC1). Put plainly: Inhibition of rat serum BuChE by Ellman's method. For orientation: Ellman's reagent forms a yellow product with free thiols.
Assay [1] concerns the target T1, Amine oxidase [flavin-containing] A (Homo sapiens, UniProt P21397).
T1 sequence (P21397 whole entry): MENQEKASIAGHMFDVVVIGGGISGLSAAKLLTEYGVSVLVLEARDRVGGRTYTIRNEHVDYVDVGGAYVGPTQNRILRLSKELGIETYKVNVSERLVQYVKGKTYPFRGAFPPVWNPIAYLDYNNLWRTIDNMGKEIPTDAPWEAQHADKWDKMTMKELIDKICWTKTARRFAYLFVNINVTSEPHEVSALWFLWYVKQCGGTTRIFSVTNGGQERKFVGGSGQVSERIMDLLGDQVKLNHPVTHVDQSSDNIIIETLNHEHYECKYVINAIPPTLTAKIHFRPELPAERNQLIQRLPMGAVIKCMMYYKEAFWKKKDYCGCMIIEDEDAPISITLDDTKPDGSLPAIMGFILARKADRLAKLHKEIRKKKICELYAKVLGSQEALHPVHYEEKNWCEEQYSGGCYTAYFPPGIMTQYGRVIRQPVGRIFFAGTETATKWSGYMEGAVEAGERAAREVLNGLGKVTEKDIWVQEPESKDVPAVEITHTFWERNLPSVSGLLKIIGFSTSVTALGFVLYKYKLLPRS
Nature of the assay: Inhibition of human recombinant MAO-A by multimode plate reader assay.

In assay [2] the target is T2, Amyloid-beta precursor protein (Homo sapiens, UniProt P05067). Nature of the assay: Inhibition of self-induced amyloid beta (1 to 42) (unknown origin) aggregation by T-fluorescence assay relative to control. To be noted: for pIC50: read-out: IC50. The method in brief:
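IC50 by ThT fluorescence (excitation 446 nm, emission 490 nm). Computed only where inhibition of self-induced Aβ1-42 aggregation at 25 μM exceeded 90%. Triplicate; mean of three independent experiments.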

Assay [3] concerns the target Acetylcholinesterase (Electrophorus electricus, UniProt O42275). Nature of the assay: Inhibition of electric eel AChE using acetylthiocholine iodide as substrate by Ellman's method.
In assay [4] the target is T3, Acetylcholinesterase (Rattus norvegicus, UniProt P37136).
T3 sequence (P37136 whole entry): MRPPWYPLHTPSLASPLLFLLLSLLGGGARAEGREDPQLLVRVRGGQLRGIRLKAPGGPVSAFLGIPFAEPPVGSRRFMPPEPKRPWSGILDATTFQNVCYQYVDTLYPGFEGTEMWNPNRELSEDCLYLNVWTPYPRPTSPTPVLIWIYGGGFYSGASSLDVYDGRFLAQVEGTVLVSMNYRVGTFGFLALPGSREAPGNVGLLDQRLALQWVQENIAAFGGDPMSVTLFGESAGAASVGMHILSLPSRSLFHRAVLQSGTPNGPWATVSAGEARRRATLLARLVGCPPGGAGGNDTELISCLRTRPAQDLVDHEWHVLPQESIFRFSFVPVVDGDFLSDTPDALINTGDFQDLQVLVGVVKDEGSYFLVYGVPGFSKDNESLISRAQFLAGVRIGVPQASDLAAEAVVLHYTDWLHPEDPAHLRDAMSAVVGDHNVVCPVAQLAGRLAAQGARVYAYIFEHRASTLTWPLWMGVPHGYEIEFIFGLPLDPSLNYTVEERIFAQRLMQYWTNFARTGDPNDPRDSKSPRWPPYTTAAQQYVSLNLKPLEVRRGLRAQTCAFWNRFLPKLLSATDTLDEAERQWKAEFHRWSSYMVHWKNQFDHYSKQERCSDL
Put plainly: Inhibition of rat cortex homogenate acetylcholinesterase by Ellman's method.

Assay [5] has as its target T2, Amyloid-beta precursor protein. Put plainly: Inhibition of Cu2+ induced amyloid beta (1 to 42 residues) (unknown origin) aggregation at 25 uM by thioflavin-T fluorescence method relative to control.
Assay [6] in a line: Antioxidant activity of compound assessed as trolox equivalent antioxidant capacity by ORAC-FL assay. Type of assay: functional.
For assay [7], the target named is T2, Amyloid-beta precursor protein. Put plainly: Disaggregation of Cu2+ induced amyloid beta (1 to 42 residues) (unknown origin) aggregation at 25 uM by thioflavin-T fluorescence method relative to control.
Assay [8] has the same target. Put plainly: Disaggregation of self-induced amyloid beta (1 to 42) (unknown origin) at 25 uM measured by Thioflavin T based fluorometric assay relative to control.
Assay [9] has as its target T4, Amine oxidase [flavin-containing] B (Homo sapiens, UniProt P27338).
T4 sequence (P27338 whole entry): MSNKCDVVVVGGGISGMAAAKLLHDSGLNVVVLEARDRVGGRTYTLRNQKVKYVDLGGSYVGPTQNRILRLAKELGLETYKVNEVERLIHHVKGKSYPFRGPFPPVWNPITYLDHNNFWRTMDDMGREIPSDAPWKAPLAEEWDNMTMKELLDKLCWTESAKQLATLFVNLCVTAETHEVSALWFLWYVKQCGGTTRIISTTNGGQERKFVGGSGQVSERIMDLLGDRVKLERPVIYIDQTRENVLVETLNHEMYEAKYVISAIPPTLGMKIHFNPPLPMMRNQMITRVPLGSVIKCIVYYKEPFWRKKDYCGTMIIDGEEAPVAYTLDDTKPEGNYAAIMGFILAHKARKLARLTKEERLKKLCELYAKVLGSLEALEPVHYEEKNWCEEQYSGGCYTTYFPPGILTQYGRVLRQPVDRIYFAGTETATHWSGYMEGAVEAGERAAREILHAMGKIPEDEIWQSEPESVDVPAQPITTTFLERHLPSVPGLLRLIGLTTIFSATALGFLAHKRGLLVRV
Nature of the assay: Inhibition of human recombinant MAO-B by multimode plate reader assay.

Another assay is filed under the species Homo sapiens. Put plainly: Selectivity index, ratio of IC50 for recombinant human MAO-A to IC50 for recombinant human MAO-B. The method in brief: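 Selectivity index taken as IC50(hMAO-A)/IC50(hMAO-B). IC50 values are mean ± SEM from three experiments.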
The target in assay [10] is T2, Amyloid-beta precursor protein. Put plainly: Inhibition of self-induced amyloid beta (1 to 42) (unknown origin) aggregation at 25 uM by T-fluorescence assay relative to control. The essentials:
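Self-induced Aβ1-42 aggregation measured by ThT fluorescence, excitation 446 nm and emission 490 nm. Compound and Aβ1-42 each at 25 μM. Run in triplicate. Values are mean of three independent experiments.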

pIC50: −log10 of the molar value.

Chain of Butyrylcholinesterase (Q9JKC1 whole entry): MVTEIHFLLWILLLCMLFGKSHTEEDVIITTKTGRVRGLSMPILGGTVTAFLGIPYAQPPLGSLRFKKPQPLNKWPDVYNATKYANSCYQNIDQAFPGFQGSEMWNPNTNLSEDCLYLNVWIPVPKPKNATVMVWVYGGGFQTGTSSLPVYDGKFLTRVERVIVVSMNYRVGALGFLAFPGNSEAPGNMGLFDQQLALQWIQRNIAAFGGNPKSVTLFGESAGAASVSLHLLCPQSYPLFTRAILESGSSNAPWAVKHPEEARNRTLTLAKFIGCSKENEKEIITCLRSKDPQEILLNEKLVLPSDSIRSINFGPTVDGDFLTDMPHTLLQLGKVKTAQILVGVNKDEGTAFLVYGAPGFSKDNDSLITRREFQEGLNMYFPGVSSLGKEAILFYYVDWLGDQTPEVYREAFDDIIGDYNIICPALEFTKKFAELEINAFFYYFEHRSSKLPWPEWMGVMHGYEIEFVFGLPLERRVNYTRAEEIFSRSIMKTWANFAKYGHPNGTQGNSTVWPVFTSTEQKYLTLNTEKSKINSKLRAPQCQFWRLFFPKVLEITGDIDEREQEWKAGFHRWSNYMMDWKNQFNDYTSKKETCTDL
T2 sequence (P05067 whole entry): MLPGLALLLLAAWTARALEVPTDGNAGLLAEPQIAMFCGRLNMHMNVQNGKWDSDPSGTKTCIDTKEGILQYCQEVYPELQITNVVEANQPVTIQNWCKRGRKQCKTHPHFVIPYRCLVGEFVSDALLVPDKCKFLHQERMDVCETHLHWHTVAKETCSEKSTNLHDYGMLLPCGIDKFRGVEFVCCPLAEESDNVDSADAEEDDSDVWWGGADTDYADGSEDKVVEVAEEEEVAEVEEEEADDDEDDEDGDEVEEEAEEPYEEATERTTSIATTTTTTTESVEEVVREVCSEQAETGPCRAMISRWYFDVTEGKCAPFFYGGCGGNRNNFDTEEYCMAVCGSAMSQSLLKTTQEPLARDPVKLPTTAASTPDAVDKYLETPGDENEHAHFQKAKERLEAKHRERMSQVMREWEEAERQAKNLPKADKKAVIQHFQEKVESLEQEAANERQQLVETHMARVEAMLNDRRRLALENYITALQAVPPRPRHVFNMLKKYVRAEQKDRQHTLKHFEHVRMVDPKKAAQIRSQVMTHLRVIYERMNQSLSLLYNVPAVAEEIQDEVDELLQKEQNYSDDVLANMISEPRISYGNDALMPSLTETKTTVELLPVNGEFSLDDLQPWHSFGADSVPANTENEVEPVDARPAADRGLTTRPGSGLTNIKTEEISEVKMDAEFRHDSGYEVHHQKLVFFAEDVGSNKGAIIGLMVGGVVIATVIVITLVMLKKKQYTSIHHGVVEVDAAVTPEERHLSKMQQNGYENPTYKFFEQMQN
Chain of Acetylcholinesterase (Electrophorus electricus, UniProt O42275) (O42275 whole entry): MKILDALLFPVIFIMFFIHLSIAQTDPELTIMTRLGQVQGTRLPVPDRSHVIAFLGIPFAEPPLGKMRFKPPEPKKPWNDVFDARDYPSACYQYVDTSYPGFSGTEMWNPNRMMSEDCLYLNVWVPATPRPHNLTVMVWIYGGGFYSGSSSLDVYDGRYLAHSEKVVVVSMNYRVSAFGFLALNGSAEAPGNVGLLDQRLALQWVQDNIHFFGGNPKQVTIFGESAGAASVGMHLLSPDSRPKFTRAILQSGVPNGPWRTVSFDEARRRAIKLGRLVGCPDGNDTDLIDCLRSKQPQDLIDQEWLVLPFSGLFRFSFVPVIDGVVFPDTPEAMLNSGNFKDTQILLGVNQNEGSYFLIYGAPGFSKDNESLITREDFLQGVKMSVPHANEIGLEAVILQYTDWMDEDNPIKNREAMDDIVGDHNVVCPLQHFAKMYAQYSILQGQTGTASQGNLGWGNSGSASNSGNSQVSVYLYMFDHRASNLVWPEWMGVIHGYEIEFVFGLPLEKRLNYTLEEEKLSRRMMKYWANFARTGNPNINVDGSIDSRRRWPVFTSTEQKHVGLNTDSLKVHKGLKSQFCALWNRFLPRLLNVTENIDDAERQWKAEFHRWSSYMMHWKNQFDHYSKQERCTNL

Regarding `CCN(CCCOc1ccc(C(=O)/C=C/c2ccc(N(C)C)cc2)c(O)c1)Cc1ccccc1`, the pIC50 (usually −log10 of the IC50, conventionally taken in molar units) at Butyrylcholinesterase was less than 3.30; in assay [1] it was 4.08; in assay [2] it was 5.77; against Acetylcholinesterase [3], 5.30; at Acetylcholinesterase [4], 5.84; in assay [9], 4.88. Further, the inhibition – broadly, the relative decrease from the control value, in per cent – in assay [5] amounted to 91.9%. For the same molecule, the Activity was 1.6 in [6], 73.8% in assay [7] and 97.5% in assay [8]. In addition, the Selectivity Index in the assay listed under Homo sapiens was found to be 6.3.

Regarding `CCN(CCCCCCOc1ccc(C(=O)/C=C/c2ccc(N(C)C)cc2)c(O)c1)Cc1ccc(N(C)C)cc1`, the pIC50 is less than 3.30 at Butyrylcholinesterase; 4.27 in [1]; 5.86 in [2]; 5.10 against Acetylcholinesterase [3]; 5.86 against Acetylcholinesterase [4]; 5.64 in [9]. This molecule also yielded an inhibition in assay [5] of 95.6%. Besides, the Activity in assay [6] is 1.4; in assay [7] it was 84.4%; in [8], 95%. Moreover, the Selectivity Index in the assay listed under Homo sapiens stood at 23.3.

Turning to `CCN(CCCCOc1ccc(C(=O)/C=C/c2ccc(N(C)C)cc2)c(O)c1)Cc1ccc(N(C)C)cc1`, the pIC50 is 4.16 on Butyrylcholinesterase; 4.76 in assay [1]; 5.68 in assay [2]; 5.71 on Acetylcholinesterase [3]; 5.87 on Acetylcholinesterase [4]; 5.62 in assay [9]. Also, the inhibition in assay [5] was found to be 91.7%. For the same molecule, the figures for the Activity in [6], in assay [7] and in assay [8] were 1.5, 78.8% and 91.6%, respectively. Also, in the assay filed under Homo sapiens, the Selectivity Index came out at 7.2.

Regarding `CCN(CCCOc1ccc(C(=O)/C=C/c2ccc(N(C)C)cc2)c(O)c1)Cc1ccccc1N(C)C`, the pIC50 against Butyrylcholinesterase was 3.47; in [1] it was 4.63; in assay [2] it was 5.90; on Acetylcholinesterase [3], 5.80; against Acetylcholinesterase [4], 6.68; in assay [9], 5.49. The inhibition in assay [5] was 94.8%. Moreover, the Activity turned out to be 2.1 in [6], 89.5% in assay [7] and 96.6% in assay [8]. Further, the Selectivity Index in the assay listed under Homo sapiens turned out to be 7.4.

With `CCN(CCCCOc1ccc(C(=O)/C=C/c2ccc(N(C)C)cc2)c(O)c1)Cc1ccccc1`, the pIC50 on Butyrylcholinesterase was 3.69; in [1], 4.11; in [2], 5.42; at Acetylcholinesterase [3], 5.37; against Acetylcholinesterase [4] it was 5.86; in assay [9], 5.05. Also, the inhibition in assay [5] turned out to be 93.9%. In addition, the Activity in [6] was 1.5; in assay [7], 82.1%; in assay [8], 97.2%. The Selectivity Index in the assay filed under Homo sapiens worked out at 8.7.

On to `CCN(CCCOc1ccc(C(=O)/C=C/c2ccc(N(C)C)cc2)c(O)c1)Cc1ccccc1OC`, for which the pIC50 at Butyrylcholinesterase is less than 3.30; in [1], 4.58; in assay [2], 5.45; against Acetylcholinesterase [3], 5.28; against Acetylcholinesterase [4] it was 6.20; in [9] it was 4.97. In assay [5], this molecule had an inhibition of 95.2%. Further, the figures for the Activity in assay [6], in [7] and in assay [8] were 1.5, 74.8% and 98.1%, respectively. The Selectivity Index in the assay filed under Homo sapiens stood at 2.4.

Consider `CCN(CCCCOc1ccc(C(=O)/C=C/c2ccc(N(C)C)cc2)c(O)c1)Cc1ccccc1OC`, for which the pIC50 at Butyrylcholinesterase was less than 3.30; in assay [1], 4.56; in assay [2], 5.83; at Acetylcholinesterase [3] it was 5.39; against Acetylcholinesterase [4], 6.19; in assay [9], 5.96. Also, the inhibition in assay [5] was 91.9%. Also, the Activity in assay [6] came to 1.4; in assay [7], 73%; in assay [8], 99.7%. Besides, the Selectivity Index in the assay filed under Homo sapiens was 25.

Regarding `CCN(CCCOc1ccc(C(=O)/C=C/c2ccc(N(C)C)cc2)c(O)c1)Cc1ccc(N(C)C)cc1`, the pIC50 at Butyrylcholinesterase is less than 3.30; in [1] it was 4.24; in [2], 5.88; at Acetylcholinesterase [3], 5.21; at Acetylcholinesterase [4] it was 5.61; in [9], 4.86. For the same molecule, the inhibition in assay [5] turned out to be 95%. Also, the Activity is 1.3 in [6], 77.6% in assay [7] and 73.7% in assay [8]. Also, the Selectivity Index in the assay filed under Homo sapiens came out at 4.2.

On to `CCN(CCCCCCOc1ccc(C(=O)/C=C/c2ccc(N(C)C)cc2)c(O)c1)Cc1ccccc1OC`, for which the pIC50 against Butyrylcholinesterase was less than 3.30; in [1], 4.27; in [2] it was 5.83; against Acetylcholinesterase [3] it was 5.29; at Acetylcholinesterase [4], 6.25; in [9], 6.15. In [5], this molecule showed an inhibition of 93.2%. The figures for the Activity in assay [6], in [7] and in assay [8] were 1.4, 85.6% and 92.6%, respectively. For the same molecule, the Selectivity Index in the assay filed under Homo sapiens was found to be 77.6.

As to `CCN(CCCCCCOc1ccc(C(=O)/C=C/c2ccc(N(C)C)cc2)c(O)c1)Cc1ccccc1N(C)C`, the pIC50 is 3.37 against Butyrylcholinesterase; 4.42 in assay [1]; 5.99 in assay [2]; 5.61 at Acetylcholinesterase [3]; 6.51 at Acetylcholinesterase [4]; 5.68 in assay [9]. Also, the inhibition in assay [5] is 96.5%. For the same molecule, the Activity in assay [6] stood at 2; in assay [7], 83.4%; in assay [8], 87.9%. Besides, the Selectivity Index in the assay filed under Homo sapiens amounted to 18.

Regarding `CCN(CCCCCCOc1ccc(C(=O)/C=C/c2ccc(N(C)C)cc2)c(O)c1)Cc1ccccc1`, the pIC50 on Butyrylcholinesterase is less than 3.30; in [1], 4.50; in [2], 5.50; at Acetylcholinesterase [3], 5.44; against Acetylcholinesterase [4], 5.40; in assay [9] it was 5.68. In assay [5], the inhibition is 91%. Besides, the Activity worked out at 1.4 in [6], 88.3% in [7] and 84.4% in assay [8]. Also, the Selectivity Index in the assay listed under Homo sapiens amounted to 15.

In turn, `CCN(CCCCOc1ccc(/C=C/C(=O)c2ccc(N(C)C)cc2O)cc1)Cc1ccccc1N(C)C` yielded an inhibition in assay [10] of 75.8%. Moreover, the pIC50 against Butyrylcholinesterase is less than 3.30; in [1], 4.91; on Acetylcholinesterase [3], 5.52; in [9], 5.37. Besides, the Activity in assay [6] came out at 1.5. Moreover, in the assay listed under Homo sapiens, the Selectivity Index turned out to be 2.9.

As for `COc1cc2c(cc1OC)C(=O)C(CC1CCN(Cc3ccccc3)CC1)C2` (centres undefined) [DONEPEZIL], the IC50 result in [2] is listed as “Not Active”.
